Data reported in ChEMBL document CHEMBL5104204, “Synthesis and in vitro anticancer evaluation of novel flavonoid-based amide derivatives as regulators of the PI3K/AKT signal pathway for TNBC treatment” (RSC Med Chem, 2022).

What was measured:
Assay type in all cases: functional, cell-based
HCC1937 = assay: Antitumor activity against human HCC1937 cells assessed as inhibit cell proliferation incubated for 72 hrs by CCK-8 assay; conditions: HCC1937, 72 h
Method in brief: (§1)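 CCK8 viability readout. Culture media: HCC1937, A549, HeLa and GTL-16 in RPMI 1640; MDA-MB-231, MCF-7 and HepG2 in high-glucose DMEM; all with 10% FBS and penicillin/streptomycin, 37 °C, 5% CO2. 4×10^3–6×10^3 cells/well, 24 h, then compounds in serum-free medium, 72 h at 37 °C. 10% CCK8, 2 h, OD 450/630 nm. Five wells per group; IC50 from inhibition rate; three independent experiments, mean ± SD.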

GTL 16 cell line = assay: Antitumor activity against human GTL 16 cell line assessed as inhibit cell proliferation incubated for 72 hrs by CCK-8 assay; conditions: GTL 16, 72 h; method in brief: as §1
MCF7 = assay: Antitumor activity against human MCF7 cells assessed as inhibit cell proliferation incubated for 72 hrs by CCK-8 assay; conditions: MCF7, 72 h; method in brief: as §1
HeLa = assay: Antitumor activity against human HeLa cells assessed as inhibit cell proliferation incubated for 72 hrs by CCK-8 assay; method in brief: as §1
A549 = assay: Antitumor activity against human A549 cells assessed as inhibit cell proliferation incubated for 72 hrs by CCK-8 assay; conditions: A549, 72 h; method in brief: as §1
HepG2 = assay: Antitumor activity against human HepG2 cells assessed as inhibit cell proliferation incubated for 72 hrs by CCK-8 assay; conditions: HepG2, 72 h; method in brief: as §1
MDA-MB-231 = assay: Antitumor activity against human MDA-MB-231 cells assessed as inhibit cell proliferation incubated for 72 hrs by CCK-8 assay; conditions: MDA-MB-231, 72 h; method in brief: as §1

Compound | IC50 (HCC1937) [µM] | IC50 (GTL 16 cell line) [µM] | IC50 (MCF7) [µM] | IC50 (HeLa) [µM] | IC50 (A549) [µM] | IC50 (HepG2) [µM] | IC50 (MDA-MB-231) [µM]
O=c1[nH]cc(F)c(=O)[nH]1 [FLUOROURACIL] | 25.9 | 0.84 | 4.42 | 1.94 | 2.65 | 2.88 | 7.75
Cc1ccccc1C(=O)Nc1cccc(-c2oc3cc(-c4ccc(F)cc4)ccc3c(=O)c2O)c1 | 9.9 | 24.8 | 2.28 | 11.9 | 17.6 | 19.4 | 4.91
COc1cccc(C(=O)Nc2cccc(-c3oc4cc(-c5ccc(F)cc5)ccc4c(=O)c3O)c2)c1 | 18.9 | 12.5 | 15.3 | 5.65 | 10.8 | 9.95 | 9.16
N#Cc1ccc(C(=O)Nc2cccc(-c3oc4cc(-c5ccc(F)cc5)ccc4c(=O)c3O)c2)cc1 | 2.99 | 31.8 | 2.66 | 23.3 | 2.36 | 7.11 | 11.6
COc1cc(OC)cc(C(=O)Nc2cccc(-c3oc4cc(-c5ccc(F)cc5)ccc4c(=O)c3O)c2)c1 | 6.25 | 19.6 | 3.47 | 2.7 | 2.39 | 23.5 | 4.04
O=C(Nc1cccc(-c2oc3cc(-c4ccc(F)cc4)ccc3c(=O)c2O)c1)c1ccc(C(F)(F)F)cc1 | 7.35 | 33 | 32.6 | 17.4 | 19.4 | 42.7 | 29.4
O=C(Nc1cccc(-c2oc3cc(-c4ccc(F)cc4)ccc3c(=O)c2O)c1)c1cc(F)cc(F)c1 | 2.07 | 7.41 | 2.49 | 3.38 | 7.62 | 4.96 | 2.44
O=C(Nc1cccc(-c2oc3cc(-c4ccc(F)cc4)ccc3c(=O)c2O)c1)c1ccc(Br)cc1 | 8.63 | 25.4 | 24 | 9.74 | 13.5 | 13.9 | 24.9
COc1ccccc1C(=O)Nc1cccc(-c2oc3cc(-c4ccc(F)cc4)ccc3c(=O)c2O)c1 | 9.05 | 6.37 | 2.1 | 14.1 | 11.7 | 14.5 | 5.11
O=C(Nc1cccc(-c2oc3cc(-c4ccc(F)cc4)ccc3c(=O)c2O)c1)c1ccccc1F | 10.8 | 17.4 | 7.57 | 5.63 | 4.41 | 10.1 | 7.24
O=C(Nc1cccc(-c2oc3cc(-c4ccc(F)cc4)ccc3c(=O)c2O)c1)c1ccc(F)cc1F | 6.98 | 9.64 | 13.5 | 10.7 | 20.5 | 26.4 | 11.2
O=C(Nc1cccc(-c2oc3cc(-c4ccc(F)cc4)ccc3c(=O)c2O)c1)c1ccc(-c2ccccc2)cc1 | 44.1 |  | 38.5 | > 100 | > 100 | 88.5 | 63.2
O=C(Nc1cccc(-c2oc3cc(-c4ccc(F)cc4)ccc3c(=O)c2O)c1)c1ccc(Br)cc1F |  |  |  |  | 46.1 | > 100 | 
CCCc1ccc(C(=O)Nc2cccc(-c3oc4cc(-c5ccc(F)cc5)ccc4c(=O)c3O)c2)cc1 | 15.3 | 20.4 | 36.8 | 8.79 | 47.6 | 51.5 | 32.2
Cc1cccc(C(=O)Nc2cccc(-c3oc4cc(-c5ccc(F)cc5)ccc4c(=O)c3O)c2)c1 | 8.03 | 10.9 | 7.85 | 6.65 | 16.4 | 13.5 | 2.84
COc1ccc(C(=O)Nc2cccc(-c3oc4cc(-c5ccc(F)cc5)ccc4c(=O)c3O)c2)cc1 | 5.49 | 21.1 | 6.25 | 4.82 | 8.7 | 8.42 | 16.5
O=C(Nc1cccc(-c2oc3cc(-c4ccc(F)cc4)ccc3c(=O)c2O)c1)c1cnc(Cl)nc1Cl |  |  |  |  | > 100 | > 100 | 
COc1ccc(C(=O)Nc2cccc(-c3oc4cc(-c5ccc(F)cc5)ccc4c(=O)c3O)c2)c(F)c1 | 24.4 | 15.3 | 20 | 16.1 | 40 | 45.3 | 17.6
O=C(Nc1cccc(-c2oc3cc(-c4ccc(F)cc4)ccc3c(=O)c2O)c1)c1ccc([N+](=O)[O-])cc1 | 5.64 | 18.2 | 3.97 | 12.3 | 2.44 | 1.86 | 14.7
O=C(Nc1cccc(-c2oc3cc(-c4ccc(F)cc4)ccc3c(=O)c2O)c1)c1ccc(F)cc1 | 14.2 | 14.6 | 8.59 | 5.35 | 6.93 | 9.28 | 16
O=C(Nc1cccc(-c2oc3cc(-c4ccc(F)cc4)ccc3c(=O)c2O)c1)c1cccc(F)c1 | 6.59 | 15.8 | 5.77 | 8.78 | 15.4 | 15.5 | 2.51
Cc1cc(C)cc(C(=O)Nc2cccc(-c3oc4cc(-c5ccc(F)cc5)ccc4c(=O)c3O)c2)c1 | 4.86 | 13.5 | 20.4 | 5.54 | 3.74 | 13.4 | 11.9
Cc1ccc(C(=O)Nc2cccc(-c3oc4cc(-c5ccc(F)cc5)ccc4c(=O)c3O)c2)cc1 | 7.11 | 12.9 | 2.4 | 6.19 | 6.91 | 2.32 | 4.35
O=C(Nc1cccc(-c2oc3cc(-c4ccc(F)cc4)ccc3c(=O)c2O)c1)c1ccc(Cl)cc1 | 4.03 | 9.14 | 4.73 | 3.67 | 10.8 | 11 | 12.8
CCc1ccc(C(=O)Nc2cccc(-c3oc4cc(-c5ccc(F)cc5)ccc4c(=O)c3O)c2)cc1 | 13.2 | 24.6 | 22.8 | 21 | 18.5 | 20.6 | 9.07
Cc1cc(C(=O)Nc2cccc(-c3oc4cc(-c5ccc(F)cc5)ccc4c(=O)c3O)c2)ccc1F | 5.42 | 12.1 | 7.71 | 18.9 | 11.5 | 9.54 | 7.44
